Measured values published in ChEMBL document CHEMBL3046615, “Isolation of nematicidal compounds from Tagetes patula L. yellow flowers: structure-activity relationship studies against cyst nematode Heterodera zeae infective stage larvae” (2011).
The source made the active and inactive calls. The rule behind the calls is not given here.

Tests used:
Heterodera zeae [1] = experiment: Nematicidal activity against Heterodera zeae infective stage larvae assessed as nematode mortality at 0.5% under light conditions measured 5 to 60 min post dose by stereoscopic microscopy; format: functional, organism-based
In short: (§1)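 H. zeae freshly hatched second-stage juveniles, 100 per plate, three replicates, at 28 ± 2 °C under light or in a dark box. Dilutions are % of a stock: 30 mg/mL for extracts/fractions, 1 mg/mL for pure compounds. Methanol-, DMSO- or water-soluble samples were tested in glass cavity blocks. Petroleum ether-soluble samples were air-dried in the block and covered with agar pieces bearing cultured larvae. Mortality was followed over 5–60 min; each value is the mean of three experiments.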

Heterodera zeae [2] = experiment: Nematicidal activity against Heterodera zeae infective stage larvae assessed as nematode mortality at 2% under light conditions measured 5 to 60 min post dose by stereoscopic microscopy; format: functional, organism-based; in short: as §1
Heterodera zeae [3] = experiment: Nematicidal activity against Heterodera zeae infective stage larvae assessed as nematode mortality at 1% under light conditions measured 24 hr post dose by stereoscopic microscopy; format: functional
In short: (§2)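 Freshly hatched H. zeae second-stage juveniles, 100 per Petri plate, three replicates. Samples in MeOH, DMSO or water were tested in glass cavity blocks; petroleum ether samples were dried onto the block and larvae transferred on agar pieces. Percentages are dilutions of 30 mg/mL stocks (extracts/fractions) or 1 mg/mL stocks (pure compounds). Incubated at 28 ± 2 °C in light or dark box; mortality averaged over three replicates.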

Heterodera zeae [4] = experiment: Nematicidal activity against Heterodera zeae infective stage larvae assessed as nematode mortality at 0.5% under light conditions measured 24 hr post dose by stereoscopic microscopy; format: functional; in short: as §2
Heterodera zeae [5] = experiment: Nematicidal activity against Heterodera zeae infective stage larvae assessed as nematode mortality at 0.25% under light conditions measured 72 hr post dose by stereoscopic microscopy; format: functional; in short: as §2
Heterodera zeae [6] = experiment: Nematicidal activity against Heterodera zeae infective stage larvae assessed as nematode mortality at 0.25% under dark conditions measured 24 hr post dose by stereoscopic microscopy; format: functional; in short: as §2
Heterodera zeae [7] = experiment: Nematicidal activity against Heterodera zeae infective stage larvae assessed as nematode mortality at 1% under dark conditions measured 48 hr post dose by stereoscopic microscopy; format: functional; in short: as §2
Heterodera zeae [8] = experiment: Nematicidal activity against Heterodera zeae infective stage larvae assessed as nematode mortality at 0.5% under light conditions measured 72 hr post dose by stereoscopic microscopy; format: functional; in short: as §2
Heterodera zeae [9] = experiment: Nematicidal activity against Heterodera zeae infective stage larvae assessed as nematode mortality at 0.125% under dark conditions measured 72 hr post dose by stereoscopic microscopy; format: functional; in short: as §2
Heterodera zeae [10] = experiment: Nematicidal activity against Heterodera zeae infective stage larvae assessed as nematode mortality at 1% under dark conditions measured 24 hr post dose by stereoscopic microscopy; format: functional; in short: as §2
Heterodera zeae [11] = experiment: Nematicidal activity against Heterodera zeae infective stage larvae assessed as nematode mortality at 0.5% under dark conditions measured 5 to 60 min post dose by stereoscopic microscopy; format: functional, organism-based; in short: as §1
Heterodera zeae [12] = experiment: Nematicidal activity against Heterodera zeae infective stage larvae assessed as nematode mortality at 0.25% under dark conditions measured 48 hr post dose by stereoscopic microscopy; format: functional; in short: as §2
Heterodera zeae [13] = experiment: Nematicidal activity against Heterodera zeae infective stage larvae assessed as nematode mortality at 0.125% under light conditions measured 24 hr post dose by stereoscopic microscopy; format: functional; in short: as §2
Heterodera zeae [14] = experiment: Nematicidal activity against Heterodera zeae infective stage larvae assessed as nematode mortality at 0.25% under light conditions measured 48 hr post dose by stereoscopic microscopy; format: functional; in short: as §2
Heterodera zeae [15] = experiment: Nematicidal activity against Heterodera zeae infective stage larvae assessed as nematode mortality at 1% under dark conditions measured 72 hr post dose by stereoscopic microscopy; format: functional; in short: as §2
Heterodera zeae [16] = experiment: Nematicidal activity against Heterodera zeae infective stage larvae assessed as nematode mortality at 0.125% under dark conditions measured 48 hr post dose by stereoscopic microscopy; format: functional; in short: as §2
Heterodera zeae [17] = experiment: Nematicidal activity against Heterodera zeae infective stage larvae assessed as nematode mortality at 5% under dark conditions measured 5 to 60 min post dose by stereoscopic microscopy; format: functional, organism-based; in short: as §1
Heterodera zeae [18] = experiment: Nematicidal activity against Heterodera zeae infective stage larvae assessed as nematode mortality at 5% under light conditions measured 5 to 60 min post dose by stereoscopic microscopy; format: functional, organism-based; in short: as §1
Heterodera zeae [19] = experiment: Nematicidal activity against Heterodera zeae infective stage larvae assessed as nematode mortality at 2% under dark conditions measured 5 to 60 min post dose by stereoscopic microscopy; format: functional, organism-based; in short: as §1
Heterodera zeae [20] = experiment: Nematicidal activity against Heterodera zeae infective stage larvae assessed as nematode mortality at 1% under light conditions measured 5 to 60 min post dose by stereoscopic microscopy; format: functional, organism-based; in short: as §1
Heterodera zeae [21] = experiment: Nematicidal activity against Heterodera zeae infective stage larvae assessed as nematode mortality at 0.25% under light conditions measured 24 hr post dose by stereoscopic microscopy; format: functional; in short: as §2
Heterodera zeae [22] = experiment: Nematicidal activity against Heterodera zeae infective stage larvae assessed as nematode mortality at 0.5% under light conditions measured 48 hr post dose by stereoscopic microscopy; format: functional; in short: as §2
Heterodera zeae [23] = experiment: Nematicidal activity against Heterodera zeae infective stage larvae assessed as nematode mortality at 0.125% under light conditions measured 48 hr post dose by stereoscopic microscopy; format: functional; in short: as §2
Heterodera zeae [24] = experiment: Nematicidal activity against Heterodera zeae infective stage larvae assessed as nematode mortality at 0.125% under light conditions measured 5 to 60 min post dose by stereoscopic microscopy; format: functional, organism-based; in short: as §1
Heterodera zeae [25] = experiment: Nematicidal activity against Heterodera zeae infective stage larvae assessed as nematode mortality at 0.25% under light conditions measured 5 to 60 min post dose by stereoscopic microscopy; format: functional, organism-based; in short: as §1
Heterodera zeae [26] = experiment: Nematicidal activity against Heterodera zeae infective stage larvae assessed as nematode mortality at 0.5% under dark conditions measured 72 hr post dose by stereoscopic microscopy; format: functional; in short: as §2
Heterodera zeae [27] = experiment: Nematicidal activity against Heterodera zeae infective stage larvae assessed as nematode mortality at 0.125% under dark conditions measured 5 to 60 min post dose by stereoscopic microscopy; format: functional, organism-based; in short: as §1
Heterodera zeae [28] = experiment: Nematicidal activity against Heterodera zeae infective stage larvae assessed as nematode mortality at 0.125% under dark conditions measured 24 hr post dose by stereoscopic microscopy; format: functional; in short: as §2
Heterodera zeae [29] = experiment: Nematicidal activity against Heterodera zeae infective stage larvae assessed as nematode mortality at 0.25% under dark conditions measured 72 hr post dose by stereoscopic microscopy; format: functional; in short: as §2
Heterodera zeae [30] = experiment: Nematicidal activity against Heterodera zeae infective stage larvae assessed as nematode mortality at 0.125% under light conditions measured 72 hr post dose by stereoscopic microscopy; format: functional; in short: as §2
Heterodera zeae [31] = experiment: Nematicidal activity against Heterodera zeae infective stage larvae assessed as nematode mortality at 1% under light conditions measured 48 hr post dose by stereoscopic microscopy; format: functional; in short: as §2
Heterodera zeae [32] = experiment: Nematicidal activity against Heterodera zeae infective stage larvae assessed as nematode mortality at 1% under dark conditions measured 5 to 60 min post dose by stereoscopic microscopy; format: functional, organism-based; in short: as §1
Heterodera zeae [33] = experiment: Nematicidal activity against Heterodera zeae infective stage larvae assessed as nematode mortality at 0.25% under dark conditions measured 5 to 60 min post dose by stereoscopic microscopy; format: functional, organism-based; in short: as §1
Heterodera zeae [34] = experiment: Nematicidal activity against Heterodera zeae infective stage larvae assessed as nematode mortality at 0.5% under dark conditions measured 48 hr post dose by stereoscopic microscopy; format: functional; in short: as §2
Heterodera zeae [35] = experiment: Nematicidal activity against Heterodera zeae infective stage larvae assessed as nematode mortality at 1% under light conditions measured 72 hr post dose by stereoscopic microscopy; format: functional; in short: as §2
Heterodera zeae [36] = experiment: Nematicidal activity against Heterodera zeae infective stage larvae assessed as nematode mortality at 0.5% under dark conditions measured 24 hr post dose by stereoscopic microscopy; format: functional; in short: as §2

| Compound | Activity (Heterodera zeae [1]) | Activity (Heterodera zeae [2]) | mortality (Heterodera zeae [3]) | mortality (Heterodera zeae [4]) | mortality (Heterodera zeae [5]) | mortality (Heterodera zeae [6]) | mortality (Heterodera zeae [7]) | mortality (Heterodera zeae [8]) | mortality (Heterodera zeae [9]) | mortality (Heterodera zeae [10]) | Activity (Heterodera zeae [11]) | mortality (Heterodera zeae [12]) | mortality (Heterodera zeae [13]) | mortality (Heterodera zeae [14]) | mortality (Heterodera zeae [15]) | mortality (Heterodera zeae [16]) | Activity (Heterodera zeae [17]) | Activity (Heterodera zeae [18]) | Activity (Heterodera zeae [19]) | Activity (Heterodera zeae [20]) | also measured |
| --- | --- | --- | --- | --- | --- | --- | --- | --- | --- | --- | --- | --- | --- | --- | --- | --- | --- | --- | --- | --- | --- |
| COc1c(O[C@@H]2O[C@H](CO)[C@@H](O)[C@H](O)[C@H]2O)cc2oc(-c3ccc(O)c(O)c3)c(O)c(=O)c2c1O [PATULITRIN] | inactive | inactive | 0% | 0% | 20% | 0% | 40% | 50% | 10% | 0% | inactive | 10% | 0% | 20% | 50% | 0% | inactive | inactive | inactive | inactive | mortality (Heterodera zeae [21]): 0%; mortality (Heterodera zeae [22]): 0%; mortality (Heterodera zeae [23]): 0%; Activity (Heterodera zeae [24]): inactive; Activity (Heterodera zeae [25]): inactive; mortality (Heterodera zeae [26]): 40%; Activity (Heterodera zeae [27]): inactive; mortality (Heterodera zeae [28]): 0%; mortality (Heterodera zeae [29]): 20%; mortality (Heterodera zeae [30]): 10%; mortality (Heterodera zeae [31]): 20%; Activity (Heterodera zeae [32]): inactive; Activity (Heterodera zeae [33]): inactive; mortality (Heterodera zeae [34]): 20%; mortality (Heterodera zeae [35]): 50%; mortality (Heterodera zeae [36]): 0% |
| CCCCCCCCCCCCCC(=O)O [MYRISTIC ACID] | inactive | inactive | 40% | 30% | 50% | 30% | 60% | 50% | 50% | 50% | inactive | 30% | 20% | 20% | 90% | 20% | inactive | inactive | inactive | inactive | mortality (Heterodera zeae [21]): 20%; mortality (Heterodera zeae [22]): 30%; mortality (Heterodera zeae [23]): 20%; Activity (Heterodera zeae [24]): inactive; Activity (Heterodera zeae [25]): inactive; mortality (Heterodera zeae [26]): 80%; Activity (Heterodera zeae [27]): inactive; mortality (Heterodera zeae [28]): 20%; mortality (Heterodera zeae [29]): 80%; mortality (Heterodera zeae [30]): 40%; mortality (Heterodera zeae [31]): 50%; Activity (Heterodera zeae [32]): inactive; Activity (Heterodera zeae [33]): inactive; mortality (Heterodera zeae [34]): 50%; mortality (Heterodera zeae [35]): 80%; mortality (Heterodera zeae [36]): 50% |
| COc1ccc(C(=O)O)cc1OC [VERATRIC ACID] | inactive | inactive | 80% | 60% | 100% | 30% | 60% | 100% | 50% | 50% | inactive | 40% | 10% | 50% | 90% | 20% | inactive | inactive | inactive | inactive | mortality (Heterodera zeae [21]): 10%; mortality (Heterodera zeae [22]): 80%; mortality (Heterodera zeae [23]): 50%; Activity (Heterodera zeae [24]): inactive; Activity (Heterodera zeae [25]): inactive; mortality (Heterodera zeae [26]): 80%; Activity (Heterodera zeae [27]): inactive; mortality (Heterodera zeae [28]): 10%; mortality (Heterodera zeae [29]): 80%; mortality (Heterodera zeae [30]): 100%; mortality (Heterodera zeae [31]): 100%; Activity (Heterodera zeae [32]): inactive; Activity (Heterodera zeae [33]): inactive; mortality (Heterodera zeae [34]): 50%; mortality (Heterodera zeae [36]): 50% |
